Measured values from ChEMBL document CHEMBL1157044, “Synthesis, biological and medicinal significance of S-glycosido-thieno[2,3-d]-pyrimidines as new anti-inflammatory and analgesic agents” (Eur J Med Chem, 2010).

Assays:
Mus musculus [1] = test: Antiinflammatory activity in Swiss albino mouse assessed as inhibition of carrageenan-induced paw edema at 100 mg/kg, po administered 60 mins before carrageenan challenge measured after 90 mins; assay type: functional
Method in brief: (§1)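 Mice fasted overnight, gavaged with suspension in 0.5% carboxymethyl cellulose or vehicle. 60 min later, 0.5 mg/25 µL carrageenan in 154 mM saline injected subplantar into right hind paw, saline into left. Right-minus-left footpad thickness by dial gauge every 90 min over 6 h; % inhibition versus control, mean ± SEM, two-tailed t-test. Indometacin reference.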

Mus musculus [2] = test: Toxicity in Swiss albino mouse assessed as gastric ulceration at 100 mg/kg, po; assay type: organism-based, Stomach; set-up: dose 100 mg/kg, route oral; conditions: in vivo
Method in brief: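 Mice fasted the day before (water allowed), given 100 mg/kg orally by gavage as suspension in 0.5% carboxymethyl cellulose; vehicle controls. Carrageenan paw oedema followed over 6 h. Immediately after last paw measurement, animals sacrificed under ether anaesthesia, stomachs removed and examined under dissecting microscope; stomach with one or more ulcers scored positive; expressed as ulcerated/total (n=6 per group).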

Mus musculus [3] = test: Antiinflammatory activity in Swiss albino mouse assessed as inhibition of carrageenan-induced paw edema at 100 mg/kg, po administered 60 mins before carrageenan challenge measured after 360 mins; assay type: functional; method in brief: as §1
Mus musculus [4] = test: Antiinflammatory activity in Swiss albino mouse assessed as inhibition of carrageenan-induced paw edema at 100 mg/kg, po administered 60 mins before carrageenan challenge measured after 270 mins; assay type: functional; method in brief: as §1
Mus musculus [5] = test: Antiinflammatory activity in Swiss albino mouse assessed as inhibition of carrageenan-induced paw edema at 100 mg/kg, po administered 60 mins before carrageenan challenge measured after 180 mins; assay type: functional; method in brief: as §1
Mus musculus [6] = test: Analgesic activity in Swiss albino mouse assessed as p-benzoquinone-induced writhing at 100 mg/kg, po administered 60 mins before benzoquinone challenge; assay type: functional
Method in brief: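 Mice fasted overnight with water allowed, dosed by gavage with suspension in 0.5% carboxymethyl cellulose; vehicle controls. 60 min later, i.p. 0.1 mL/10 g of 2.5% (v/v) p-benzoquinone in distilled water. Writhes counted individually for 15 min starting 5 min post-injection; % change from vehicle writhing controls, mean ± SEM, two-tailed t-test. Aspirin reference.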

| SMILES | inhibition in vivo at 100 mg/kg (Mus musculus [1]) [%] | Activity (Mus musculus [2]) | inhibition in vivo at 100 mg/kg (Mus musculus [3]) [%] | inhibition in vivo at 100 mg/kg (Mus musculus [4]) [%] | inhibition in vivo at 100 mg/kg (Mus musculus [5]) [%] | inhibition in vivo at 100 mg/kg (Mus musculus [6]) [%] |
| --- | --- | --- | --- | --- | --- | --- |
| CCOC(=O)c1sc2nc(S[C@@H]3O[C@H](COC(C)=O)[C@@H](OC(C)=O)[C@@H]3OC(C)=O)n(N)c(=O)c2c1C | 32.1 | Non-toxic | 38.9 | 35.9 | 35.6 | 53.3 |
| CCOC(=O)c1sc2nc(S[C@@H]3O[C@H](CO)[C@@H](O)[C@@H]3O)n(N)c(=O)c2c1C | 32.1 | Non-toxic | 38.9 | 35.9 | 35.6 | 53.3 |
| CC(=O)OC[C@H]1O[C@@H](Sc2nc3sc(C(C)=O)c(C)c3c(=O)n2N)[C@H](OC(C)=O)[C@@H](OC(C)=O)[C@H]1OC(C)=O | 14.9 | – | 13.1 | 10.5 | 7.8 | 13.8 |
| CCOC(=O)c1sc2c(c1C)C(=O)N(N)C(S[C@@H]1O[C@H](CO)[C@@H](O)[C@H](O)[C@H]1O)N2 (stereo partly drawn) | 29.7 | – | 34.4 | 33.9 | 31.2 | 51 |
| CC(=O)c1sc2[nH]c(=S)n(N)c(=O)c2c1C | 6.1 | Non-toxic | 8.5 | 8.3 | 7.8 | 35.7 |
| CCOC(=O)c1sc2nc(S[C@@H]3O[C@H](COC(C)=O)[C@@H](OC(C)=O)[C@H](OC(C)=O)[C@H]3OC(C)=O)n(N)c(=O)c2c1C | 13.2 | – | 22.3 | 20.3 | 14.7 | 37.9 |
| CCOC(=O)c1sc2[nH]c(=S)n(N)c(=O)c2c1C | 1.2 | Non-toxic | 8.5 | 8.3 | 6.1 | 23.9 |
| CC(=O)OC[C@H]1O[C@@H](Sc2nc3sc(C(C)=O)c(C)c3c(=O)n2N)[C@H](OC(C)=O)[C@@H](OC(C)=O)[C@@H]1OC(C)=O | 25.7 | Non-toxic | 34.2 | 29.9 | 23.9 | 45.4 |
| CCOC(=O)c1sc2nc(S[C@@H]3O[C@H](CO)[C@H](O)[C@H](O)[C@H]3O)n(N)c(=O)c2c1C | – | Non-toxic | – | – | – | – |
| CC(=O)c1sc2c(c1C)C(=O)N(N)C(S[C@@H]1O[C@H](CO)[C@H](O)[C@H](O)[C@H]1O)N2 (stereo partly drawn) | 14.4 | – | 20.7 | 17.5 | 16.6 | 35.7 |
| CC(=O)Oc1ccccc1C(=O)O [ASPIRIN] | – | – | – | – | – | 51.9 |
| CC(=O)OC[C@H]1O[C@@H](Sc2nc3sc(C(C)=O)c(C)c3c(=O)n2N)[C@@H](OC(C)=O)[C@@H]1OC(C)=O | 28.5 | Non-toxic | 35.6 | 28.6 | 29.8 | 48.8 |
| COc1ccc2c(c1)c(CC(=O)O)c(C)n2C(=O)c1ccc(Cl)cc1 [INDOMETHACIN] | 29.5 | – | 42.7 | 41.9 | 30.6 | – |
| CC(=O)c1sc2nc(S[C@@H]3O[C@H](CO)[C@@H](O)[C@@H]3O)n(N)c(=O)c2c1C | 28.5 | Non-toxic | 35.6 | 28.6 | 29.8 | 48.8 |
